Laboratory results reported in ChEMBL document CHEMBL3751849, “Design, Synthesis, and Biological Characterization of Novel Mitochondria Targeted Dichloroacetate-Loaded Compounds with Antileukemic Activity” (J Med Chem, 2016).
The source made the active and inactive calls. The rule behind the calls is not given here.

How the values were obtained:
[1] = Cell cycle arrest in human JVM2 cells assessed as accumulation at S phase at 300 uM after 48 hrs by BrdU/PI-staining based FACS analysis (reference value: 40%); assay type: functional; conditions: JVM-2
JVM-2 [2] = assay: Induction of apoptosis in human JVM2 cells assessed as early apoptotic cells at 300 uM after 48 hrs by annexin V-FITC/PI-staining based FACS analysis (reference value: 1.6%); assay type: functional
[3] = Cytotoxicity against human MEC2 cells at 3 to 300 uM after 48 hrs by MTT assay; assay type: cell-based; conditions: mec2, 48 h
Method in brief: (§1)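 Cells seeded at 1 × 10^6 cells/mL. JVM-2, MAVER and HL-60 were grown in RPMI-1640; MEC-1 and MEC-2 were grown in IMDM. Primary cells were grown in RPMI-1640. All media carried 10% FBS, L-glutamine and penicillin/streptomycin. Test agents were added at 3–300 μM, and DCA at 1–30 mM.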

[4] = Cytotoxicity against human JVM2 cells at 3 to 300 uM after 48 hrs by MTT assay; assay type: cell-based; conditions: jvm-2, 48 h; method in brief: as §1
[5] = Cytotoxicity against human Maver1 cells at 3 to 300 uM uM after 48 hrs by MTT assay; assay type: cell-based; conditions: maver1, 48 h; method in brief: as §1
[6] = Cytotoxicity against human MEC1 cells at 3 to 300 uM after 48 hrs by MTT assay; assay type: cell-based; conditions: mec1, 48 h; method in brief: as §1
[7] = Cytotoxicity against human HL60 cells at 3 to 300 uM after 48 hrs by MTT assay; assay type: cell-based; conditions: hl-60, 48 h; method in brief: as §1
JVM-2 [8] = assay: Induction of apoptosis in human JVM2 cells assessed as late apoptotic cells at 300 uM after 48 hrs by annexin V-FITC/PI-staining based FACS analysis (reference value: 11%); assay type: functional
[9] = Upregulation of p21 mRNA expression in human primary B-CLL cells at 300 uM after 24 to 48 hrs by qRT-PCR analysis; assay type: functional, cell-based
Leukemia cell [10] = assay: Reduction in mitochondrial coupling efficiency in human leukemia cells pretreated at 300 uM for 3 hrs followed by antimycin A/rotenone addition by seahorse analyzer; assay type: functional, cell-based
Method in brief: (§2)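 Leukemic cells were treated for 3 h at 300 μM, then plated at 3 × 10^5 cells/well on poly-L-lysine. They were held 1 h at 37 °C without CO2 and run on an XFe96 Mito stress test. Additions were made sequentially: oligomycin 1.0 μM, FCCP 1.0 μM, then antimycin A plus rotenone at 1.0 μM each. OCR was expressed as pmol O2/min and normalized to cell number. Coupling efficiency and spare capacity were calculated after subtracting non-mitochondrial OCR. Data are from six independent experiments.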

PBMC = assay: Cytotoxicity against human PBMC cells after 48 hrs by MTT assay; assay type: cell-based; method in brief: as §1
[11] = Induction of apoptosis in human primary B-CLL cells assessed as early apoptotic cells at 300 uM after 48 hrs by annexin V-FITC/PI-staining based FACS analysis (reference value: 10.7%); assay type: functional
Leukemia cell [12] = assay: Reduction in maximal oxygen consumption rate of mitochondria in human leukemia cells pretreated at 300 uM for 3 hrs followed by FCCP addition by seahorse analyzer; assay type: functional; method in brief: as §2
[13] = (§3) Cytotoxicity against human Maver1 cells after 48 hrs by MTT assay; assay type: functional, cell-based; conditions: Maver1, 48 h; method in brief: as §1
Maver1 = assay: as §3; assay type: functional, cell-based; method in brief: as §1
B-CLL = assay: Induction of p21 protein level in human primary B-CLL cells at 300 uM after 24 to 48 hrs by Western blot analysis; assay type: functional, cell-based
Method in brief: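 Primary B-CLL patient cells treated 24 or 48 h, lysed and analysed by Western blot using anti-p21 (C-19) antibody to detect p21 protein induction.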

Plasma [14] = assay: Metabolic stability in BALB/c mouse plasma assessed as compound remaining at 57 mg/kg, sc after >5 hrs by HPLC-MS analysis; assay type: ADME, organism-based; conditions: in vivo
Method in brief: (§4)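 Female BALB/c mice, 8 weeks old (n = 12), received one sc dose of 57 mg/kg in 200 μL PBS/25% DMSO. Tail-vein blood was drawn at 1, 2.5, 4, 5.5, 7, 16 and 24 h, and plasma was stored at −80 °C. Plasma (100 μL) was diluted in 300 μL acetonitrile/water/TFA and filtered. It was then analysed by nano-HPLC-MS on a C-18 column, using a 15-min water-to-acetonitrile gradient with 0.1% formic acid.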

Plasma [15] = assay: Retention time in BALB/c mouse plasma at 57 mg/kg, sc after 4 hrs by HPLC-MS analysis; assay type: ADME, organism-based; conditions: in vivo; method in brief: as §4
[16] = (§5) Cytotoxicity against human HL60 cells after 48 hrs by MTT assay; assay type: functional, cell-based; conditions: HL-60, 48 h; method in brief: as §1
HL-60 = assay: as §5; assay type: functional, cell-based; method in brief: as §1
MEC2 = assay: (§6) Cytotoxicity against human MEC2 cells after 48 hrs by MTT assay; assay type: functional, cell-based; method in brief: as §1
[17] = as §6; assay type: functional, cell-based; conditions: MEC2, 48 h; method in brief: as §1
JVM-2 [18] = assay: (§7) Cytotoxicity against human JVM2 cells after 48 hrs by MTT assay; assay type: functional, cell-based; method in brief: as §1
[19] = as §7; assay type: functional, cell-based; conditions: JVM-2, 48 h; method in brief: as §1
[20] = (§8) Cytotoxicity against human MEC1 cells after 48 hrs by MTT assay; assay type: functional, cell-based; conditions: MEC1, 48 h; method in brief: as §1
MEC1 = assay: as §8; assay type: functional, cell-based; method in brief: as §1
Plasma [21] = assay: Drug metabolism in BALB/c mouse plasma at 57 mg/kg, sc after >5 hrs by HPLC-MS analysis; assay type: ADME, organism-based; conditions: in vivo; method in brief: as §4
Leukemia cell [22] = assay: Reduction in basal oxygen consumption rate of mitochondria in human leukemia cells at 300 uM after 3 hrs by seahorse analyzer; assay type: functional; method in brief: as §2
[23] = Induction of apoptosis in human primary B-CLL cells assessed as late apoptotic cells at 300 uM after 48 hrs by annexin V-FITC/PI-staining based FACS analysis (reference value: 8.5%); assay type: functional
Leukemia cell [24] = assay: Reduction in mitochondrial spare respiratory capacity in human leukemia cells pretreated at 300 uM for 3 hrs followed by antimycin A/rotenone addition by seahorse analyzer; assay type: functional, cell-based; method in brief: as §2
JVM-2 [25] = assay: Induction of apoptosis in human JVM2 cells assessed as early apoptotic cells at 10 mM after 48 hrs by annexin V-FITC/PI-staining based FACS analysis (reference value: 1.6%); assay type: functional
Method in brief: (§9)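 JVM-2 cells seeded at 1 × 10^6 cells/mL in RPMI-1640 with 10% FBS and treated 48 h. Annexin V-FITC/PI staining read by flow cytometry, giving percentage of apoptotic leukemic cells. Mean ± SD of at least three independent experiments; p < 0.05 versus untreated cultures.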

JVM-2 [26] = assay: Induction of apoptosis in human JVM2 cells assessed as late apoptotic cells at 10 mM after 48 hrs by annexin V-FITC/PI-staining based FACS analysis (reference value: 11%); assay type: functional; method in brief: as §9
[27] = Cell cycle arrest in human JVM2 cells assessed as accumulation at S phase at 30 mM after 48 hrs by BrdU/PI-staining based FACS analysis (reference value: 40%); assay type: functional; conditions: JVM-2
[28] = Induction of apoptosis in human primary B-CLL cells assessed as late apoptotic cells at 30 mM after 48 hrs by annexin V-FITC/PI-staining based FACS analysis (reference value: 8.5%); assay type: functional
[29] = Induction of apoptosis in human primary B-CLL cells assessed as early apoptotic cells at 30 mM after 48 hrs by annexin V-FITC/PI-staining based FACS analysis (reference value: 10.7%); assay type: functional
[30] = Cytotoxicity against human MEC1 cells at 30 uM after 48 hrs by MTT assay; assay type: cell-based; conditions: mec1, 48 h; method in brief: as §1
[31] = Cytotoxicity against human HL60 cells at 30 uM after 48 hrs by MTT assay; assay type: cell-based; conditions: hl-60, 48 h; method in brief: as §1
[32] = Cytotoxicity against human Maver1 cells at 30 uM after 48 hrs by MTT assay; assay type: cell-based; conditions: maver1, 48 h; method in brief: as §1
[33] = Cytotoxicity against human MEC2 cells at 30 uM after 48 hrs by MTT assay; assay type: cell-based; conditions: mec2, 48 h; method in brief: as §1
[34] = Cytotoxicity against human JVM2 cells at 30 uM after 48 hrs by MTT assay; assay type: cell-based; conditions: jvm-2, 48 h; method in brief: as §1

Compound | Activity [1] [%] | Activity (JVM-2 [2]) [%] | Activity [3] | Activity [4] | Activity [5] | Activity [6] | Activity [7] | Activity (JVM-2 [8]) [%] | Activity [9] | IC50 [13] [mM] | Activity (B-CLL) | IC50 [16] [mM] | IC50 [17] [mM] | IC50 [19] [mM] | IC50 [20] [mM] | Activity (Leukemia cell [22]) | also measured
CC(C)(C)OC(=O)NCCN(CCNC(=O)OC(C)(C)C)CCNC(=O)OC(C)(C)C | 41 | 1.3 | Non-toxic | Non-toxic | Non-toxic | Non-toxic | Non-toxic | 10.9 | – | – | – | – | – | – | – | – | –
O=C(NCCN(CCNC(=O)C(Cl)Cl)CCNC(=O)C(Cl)Cl)C(Cl)Cl | 22 | 1.1 | – | – | – | – | – | 25.5 | Active | 0.55 | Active | 0.34 | 0.37 | 0.41 | 0.4 | Active | Activity (Leukemia cell [10]): Active; IC50 (PBMC): 1.26 mM; Activity [11]: 14.4%; Activity (Leukemia cell [12]): Active; Activity (Maver1): Dose-dependent effect; Stability (Plasma [14]): Stable; Retention_time (Plasma [15]): 0.455 min; Activity (HL-60): Dose-dependent effect; Activity (MEC2): Dose-dependent effect; Activity (JVM-2 [18]): Dose-dependent effect; Activity (MEC1): Dose-dependent effect; Drug metabolism (Plasma [21]): metabolite_notdetected; Activity [23]: 42.8%; Activity (Leukemia cell [24]): Active
O=C(O)C(Cl)Cl [DICHLOROACETIC ACID] | – | – | – | – | – | – | – | – | Active | 11.8 | Active | 13.9 | 12.2 | 11.5 | 8.29 | – | Activity (JVM-2 [25]): 2.8%; Activity (JVM-2 [26]): 26.8%; Activity [27]: 15%; Activity [28]: 45.4%; Activity [29]: 20.7%
CC(=O)OCC(COC(C)=O)(COC(C)=O)NC(=O)CCCCC[P+](c1ccccc1)(c1ccccc1)c1ccccc1.[Br-] | – | – | – | – | – | – | – | – | – | – | – | – | – | – | – | – | Activity [30]: Toxic; Activity [31]: Toxic; Activity [32]: Toxic; Activity [33]: Toxic; Activity [34]: Toxic
C[N+](CCNC(=O)C(Cl)Cl)(CCNC(=O)C(Cl)Cl)CCNC(=O)C(Cl)Cl | – | – | – | – | – | – | – | – | – | – | – | – | – | – | – | inactive | –
CC(C)(C)OC(=O)NCC[N+](C)(CCNC(=O)OC(C)(C)C)CCNC(=O)OC(C)(C)C.[I-] | – | – | Non-toxic | Non-toxic | Non-toxic | Non-toxic | Non-toxic | – | – | – | – | – | – | – | – | – | –
